# This is a sample that favours compounds with a hit; in the whole collection about 1.7% have one here.
# SR-BI uptake up: SR-BI HDL lipid transfer activation; 320,000 compounds, 0.096% hits; activation, % at 12.5 µM; CHO ldlA[mSR-BI] cells, DiI-HDL uptake fluorescence, 3 h; 100 = double the neutral-control signal; AID 504775;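 active = mean replicate activation of at least 60% and every replicate at or above 60%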;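 note: 0% = median plate neutral-control signal and 100% = twice that signal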
#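 Material: SR-BI-overexpressing, LDLR-lacking CHO cells | Dosing: Single compound concentration, delivered by pin transfer | Probe or stimulus: Labelled HDL, 10 µg/mL | Signal: Bottom-read cell fluorescence after medium removal, ex 550/em 595 nm | Schedule: 3 h, 37 °C | Evaluation: HDL uptake via cellular fluorescence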
# Vif inh: HIV Vif inhibition; AID 602346; inhibition, % at 7.49 µM; HEK293T cells, Vif self-association by quenched fluorescence, imaging, 24 h; 340,000 compounds, 0.35% hits; in the data active = inhibition above about 50%, passing the limit was not always enough
# Statin myotox sup: suppression of simvastatin myotoxicity | C2C12 myotubes + simvastatin, ATP luminescence, 48 h; scaled: DMSO 0, geranylgeraniol control 100 | rescue of ATP level, % at 7.49 µM | 330,000 compounds, 0.78% hits | AID 602340;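 active = mean ATP rescue above about 67%, or every replicate alone reaching that limit, limit read from the data, passing the limit was not always enough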;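 note: myotubes were challenged with 10 µM simvastatin during compound exposure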
# SR-BI HDL uptake: blocks mouse SR-BI lipid uptake from DiI-HDL. inhibition, % at 12.5 µM. ldlA[mSR-BI] CHO cells, DiI-HDL uptake fluorescence, 3 h. Q61009. 320,000 compounds, 0.96% hits;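 active = mean replicate inhibition of at least 70% and a set share of replicates each scoring 70 or more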;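 note: 0% = median of neutral control wells and 100% = median of positive control wells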
# Target sequence (Q61009 whole entry, looked up): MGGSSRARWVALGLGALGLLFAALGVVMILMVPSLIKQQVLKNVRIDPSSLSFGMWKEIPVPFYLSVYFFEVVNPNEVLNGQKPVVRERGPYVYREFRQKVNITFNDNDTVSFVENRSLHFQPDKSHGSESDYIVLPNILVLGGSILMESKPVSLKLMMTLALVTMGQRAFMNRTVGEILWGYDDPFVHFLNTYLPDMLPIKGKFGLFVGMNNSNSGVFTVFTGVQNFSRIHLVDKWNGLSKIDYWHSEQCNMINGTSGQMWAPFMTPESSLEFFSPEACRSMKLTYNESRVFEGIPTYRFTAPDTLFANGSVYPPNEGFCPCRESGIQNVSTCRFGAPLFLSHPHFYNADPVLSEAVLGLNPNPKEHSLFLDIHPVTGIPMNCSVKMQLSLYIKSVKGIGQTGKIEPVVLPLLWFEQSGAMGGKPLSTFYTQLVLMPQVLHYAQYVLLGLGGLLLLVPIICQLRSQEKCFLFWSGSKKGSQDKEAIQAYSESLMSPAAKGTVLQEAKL
# * = called active by the depositor; i = inactive; u = inconclusive; x = no result given.
SMILES,SR-BI uptake up,Vif inh,Statin myotox sup,SR-BI HDL uptake
Cc1cccc(-n2c(N)c(-c3nc4ccccc4n3C)c3nc4ccccc4nc32)c1,-73,18,x,73*
Cc1nc2c(-c3ccc(F)cc3)c(C)nn2c(C)c1CCC(=O)Nc1ccc(F)cc1F,-75,-3,x,75*
Cc1ccc(-n2nnc3c(=O)n(CC(=O)OCc4ccccc4)cnc32)cc1,0,75*,-6,0
O=C(Nc1ccc(N2CCOCC2)c(Cl)c1)c1ccc([N+](=O)[O-])o1,-49,-2,x,49
CO[C@@H]1CN(C)C(=O)c2cc(NC(=O)NC3CCCCC3)ccc2OC[C@@H](C)N(CC2CC2)C[C@H]1C,x,x,-2,x
Cc1cc(C(=O)COC(=O)c2ccc(NC(=O)CC#N)cc2)c(C)n1C1CC1,-79,-15,4,79*
COc1ccc(S(=O)(=O)Nc2cc(C(=O)NCCCOC(C)C)ccc2N2CCOCC2)cc1,8,5,x,-8
C[C@@H]1CN([C@@H](C)CO)C(=O)Cc2cc(NC(=O)C3CC3)ccc2O[C@H]1CN(C)Cc1ccc(Oc2ccccc2)cc1,x,x,74*,x
O=C(Nc1nc(-c2ccccn2)cs1)c1ccc([N+](=O)[O-])o1,-15,6,241*,15
COc1ccc(NC(=O)c2cc(-c3ccncc3)nc3ccc(Br)cc23)cc1OC,-83,-7,11,83*
CC(=O)N/N=C(\C)CC(=O)Nc1cccc(C(F)(F)F)c1,22,0,x,-22
CN=C1S/C(=C\c2ccc(OCC(=O)OC)c(OC)c2)C(=O)N1C,441*,u,-14,-441
Cc1ccc(Nc2cc(=O)[nH]c(=O)[nH]2)cc1C,14,57*,13,-14
C=C(NC(=O)C(=C)NC(=O)c1csc(C2=NC3c4csc(n4)C4NC(=O)c5csc(n5)C(C(C)(O)C(C)O)NC(=O)C5CSC(=N5)/C(=C/C)NC(=O)C(C(C)O)NC(=O)c5csc(n5)C3(CC2)NC(=O)C(C)NC(=O)C(=C)NC(=O)C(=C)NC(=O)C(C(C)C)NC2C=Cc3c(C(C)O)cc(nc3C2O)C(=O)OC4C)n1)C(N)=O (configuration not stated),143*,176*,x,-143
COc1cc([N+](=O)[O-])cc(/C=N/NC(=O)c2cncc(Br)c2)c1O,x,23,30,x
COc1ccc(C(=O)N2CCC(C(=O)Nc3ccc4c(c3)OCCO4)CC2)cc1,-1,25,86*,1
COC(=O)CCC(=O)NNC(=O)c1cccc(Br)c1,17,-3,x,-17
CC(C)CC#Cc1ccc2c(c1)O[C@H](CN(C)Cc1ccc3c(c1)OCO3)[C@H](C)CN([C@@H](C)CO)S2(=O)=O,x,x,-25,x
COc1ccc(OC)c(CN2CCN(Cc3ccc(OC)c(OC)c3OC)CC2)c1,x,x,-2,x
O=C(N[C@@H]1CC[C@@H](CCNS(=O)(=O)c2ccc(F)cc2)O[C@H]1CO)C1CCCC1,x,x,4,x
Cc1ccc(OCC(=O)N2CCN(c3nnc(-c4ccc(C)cc4)c4ccccc34)CC2)cc1,-78,-29,5,78*
COc1ccc(C(=O)Nc2ccc(N3CCOCC3)cc2)cc1S(=O)(=O)NC1CCCC1,-76,4,x,76*
CCOC(=O)N1CCN(c2c(N3CCN(c4cc(C)ccc4C)CC3)c(=O)c2=O)CC1,-14,-5,102*,14
O=C(C[C@H]1CC[C@@H](NC(=O)Nc2ccc3c(c2)OCO3)[C@@H](CO)O1)NCc1ccc(F)cc1,x,x,4,x
CC(C)C1Nc2ccc(C(=O)NCCCN3CCOCC3)cc2NC1=O (configuration not stated),-4,55*,-1,4
SMILES,SR-BI uptake up,Vif inh,Statin myotox sup,SR-BI HDL uptake
CCN(C(=O)COC(=O)c1c2c(nc3ccccc13)CCC2)c1c(N)n(Cc2ccccc2)c(=O)[nH]c1=O,-48,2,-18,48
CC(C)NC(=O)N1[C@H](CN(C)C(=O)c2ccccc2)[C@@H](c2ccccc2)[C@@H]1CO,x,x,-9,x
Cc1cccc2c1nc(-c1ccccc1)n1cnnc21,854*,4,3,i
CCC(=O)N[C@H]1C=C[C@H](CC(=O)NCc2ccccc2OC)O[C@H]1CO,x,x,-3,x
Cc1cc(NC(=O)/C=C/c2ccccc2Cl)n(-c2nc3ccccc3[nH]2)n1,-96,-4,x,96*
COc1cccc(-c2ccc([C@H]3[C@@H](CO)N(C(=O)Cc4ccncc4)[C@H]3C#N)cc2)c1,x,x,2,x
O=C1CSC(=S)N1/N=C/c1cc(Br)c(O)c(Br)c1,-8,70*,0,8
C[C@H](O)C#Cc1cnc2c(c1)C(=O)N([C@H](C)CO)C[C@H](C)[C@H](CN(C)Cc1ccccn1)O2,x,x,-1,x
C[C@H](CO)N1C[C@H](C)[C@H](CN(C)Cc2cccnc2)Oc2ncc(-c3ccc(C#N)cc3)cc2C1=O,x,x,-15,x
C[C@H](CO)N1C[C@H](C)[C@H](CN(C)S(=O)(=O)c2ccc(C#N)cc2)Oc2ncc(C#Cc3cccc(F)c3)cc2C1=O,x,x,22,x
CNC[C@@H]1OCCCC[C@@H](C)Oc2ccc(N)cc2C(=O)N([C@@H](C)CO)C[C@H]1C,x,x,13,x
CO[C@H]1CN(C)C(=O)c2cc(NC(C)=O)ccc2OC[C@H](C)N(Cc2nccs2)C[C@H]1C,x,x,3,x
COC(=O)c1ccc2c(=O)n(Cc3ccco3)c(SCC(=O)Nc3cc(C)on3)nc2c1,21,53*,x,-21
c1ccc(Nc2nc(-c3ccncc3)nc3ccccc23)cc1,-52,-1,x,52
O=C(NC(=S)NCCN1CCOCC1)c1ccccc1Cl,3,6,20,-3
CCNC(=O)C[C@H]1CC[C@@H](NS(=O)(=O)c2ccc(C)cc2)[C@@H](CO)O1,x,x,11,x
CCN(CC)c1ccc(C(=C2C=CC(=[N+](CC)CC)C=C2)c2ccc(N(CC)CC)cc2)cc1,-89,-22,-362,89*
Cc1noc(C)c1NC(=O)Nc1cccc2c1O[C@H](CN(C)C(=O)NC1CCCCC1)[C@@H](C)CN([C@@H](C)CO)C2=O,x,x,7,x
C[C@@H]1CN([C@H](C)CO)C(=O)Cc2cc(NC(=O)Cc3cn(C)c4ccccc34)ccc2O[C@H]1CN(C)Cc1ccc(-c2ccccc2)cc1,x,x,93*,x
COc1cc(/C=N/NC(=O)c2cnn3c(C)cc(-c4ccccc4)nc23)ccc1O,-77,0,-21,77*
COc1ccc(S(=O)(=O)Nc2cc(C(=O)NCCC(C)C)ccc2N2CCOCC2)cc1,14,12,93*,-14
COc1ccccc1C(=O)N1C[C@@H]2[C@H](c3ccccc31)[C@H](CO)N2C(=O)C1CCCC1,x,x,13,x
S=C(Nc1ccccc1Cl)Nc1ccc(Cl)cc1Cl,2,8,-6,-2
Cc1nc(S/C(=C/c2ccc(-c3ccc(Cl)cc3)o2)C(=O)O)n[nH]1,26,-36,0,-26
CCN1CCCC1CNS(=O)(=O)c1ccc(F)c(Cl)c1 (configuration not stated),28,51*,6,-28
O=C([C@@H]1[C@@H](CO)[C@@H]2Cn3c(ccc(C4=CCCCC4)c3=O)[C@@H]2N1Cc1nccs1)N1CCCCC1,x,x,-4,x
Cc1cc(C)cc(NC(=O)Cn2nnc(C(=O)NCc3ccc(F)cc3)c2N)c1,14,-1,120*,-14

# High-throughput results as filed in PubChem BioAssay.
